For 72 compounds, cytotoxicity results are on record in ChEMBL document CHEMBL4513216, “Probing the Open Global Health Chemical Diversity Library for Multistage-Active Starting Points for Next-Generation Antimalarials” (ACS Infect Dis, 2020).

This series can be described thus: Toxicity liver stage against HepG2, at 10uM. As to conditions: human, HepG2-A16-CD81EGFP cells; read-out: INHIBITION
It is filed as cell-based. Also on record: test concentration 10 uM, cell line HepG2-A16-CD81EGFP. Put shortly:
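Uninfected HepG2-A16-CD81EGFP cells, 3 × 10^3 per well, 1536-well, plated on prespotted compound at 10 μM final, parasite-free screening media added to match infected plates; puromycin 10 μM positive, DMSO 0.5% negative; run in parallel with 48 h PbLuc assay at 37 °C, 5% CO2; viability by CellTiter-Glo luminescence, normalized to controls.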
As for `CC1CCN(Cc2cc(=O)[nH]c(=O)[nH]2)CC1`, the cytotoxicity at 10 µM was 9.95%. With `O=C(c1cc(CC2(NCC3CCCCC3)COC2)no1)N1CCCCC1` the figure was 5.35%; with `COCC(=O)N[C@H](C)c1onc(-c2ccc(OC)cc2)c1C(=O)O`, 4.82%; with `COCCNc1ccc(-c2noc([C@@H]3CCCN3)n2)cn1`, -1.57%. `CCc1cc(=O)[nH]c2nnc(SCC(=O)NC(C)C)n12`: the cytotoxicity at 10 µM was -6.93%. For `O=C(c1ccc(Cl)cc1)N1CCc2nc(C(=O)N3CCCC3)sc2CC1`, the cytotoxicity at 10 µM came to 8.04%. With `CCN(CC)Cc1nnc2sc(-c3cc(C(C)C)[nH]n3)nn12` the figure was -7.02%; with `O=c1[nH]nc(-c2cccs2)c2sc(N3CCOCC3)nc12`, 9.28%; with `CN(C(=O)Cn1nc(-c2ccc(Br)cc2)ccc1=O)C1CCS(=O)(=O)C1` (configuration not stated), 4.38%. As for `CN(C)c1nccc(C2CCCCN2Cc2cnn3cccnc23)n1` (configuration not stated), the cytotoxicity at 10 µM turned out to be 10.5%. For `COc1cccc(CN2CCCC2c2cncc(Nc3nncs3)n2)c1` (configuration not stated), the cytotoxicity at 10 µM was found to be 4.73%. Consider `CCN1CCCC1CNCc1cc2cc(C)c(C)cc2[nH]c1=O` (configuration not stated), for which the cytotoxicity at 10 µM was -6.69%. Take `O=C(NCCc1ccc(F)cc1)C1CN(C(=O)Cn2cncn2)C1`: the cytotoxicity at 10 µM stood at 3.54%. In the case of `COC(=O)Cc1cn2cc(C(F)(F)F)ccc2n1`, the cytotoxicity at 10 µM stood at 9.21%.

With `CN1CCOC(C(=O)Nc2nc(-c3ccc(Cl)cc3)n[nH]2)C1` (configuration not stated), the cytotoxicity at 10 µM was -4.34%.

`CN(C)Cc1nc(C(C)(C)NC(=O)c2nc3ccccc3s2)no1`: the cytotoxicity at 10 µM stood at 8.61%. With `CCS(=O)(=O)CC(C)N(C)C(=O)COc1ccccc1C#N` (configuration not stated) the figure was -3.51%; with `COc1cc(OC)cc(C2CCN(CC(=O)NCC(F)(F)F)C2)c1` (configuration not stated), 2.29%; with `Cc1cnn(CC2CCCN2CC(=O)NCc2ccccn2)c1` (configuration not stated), -5%. Regarding `COC(=O)c1ccc(CNC(C)(C)c2ccccc2OC)o1`, the cytotoxicity at 10 µM was -0.651%. On to `CC(=O)N(Cc1ccoc1)C1CCCCC1`, for which the cytotoxicity at 10 µM is -2.86%. For `CC(C)Oc1ccc(C(O)CNCc2ccccc2C(F)(F)F)cc1` (configuration not stated), the cytotoxicity at 10 µM was -1.71%.

Consider `CSc1nsc(NC(=O)N(C)Cc2ccc3c(c2)OCO3)n1`, for which the cytotoxicity at 10 µM was -10.4%.

Regarding `FC(F)Oc1ccc(NCc2nc(C3CC3)no2)c(OC(F)F)c1`, the cytotoxicity at 10 µM was determined as 4.19%. Consider `CC(C)(C)NC(=O)C1CSCN1C(=O)CCc1ccco1` (configuration not stated), for which the cytotoxicity at 10 µM was -6.77%. In the case of `NC(=O)C1CCN(CCCNC(=O)Nc2nccs2)CC1`, the cytotoxicity at 10 µM is -0.287%. With `CN1CCN(c2ncccc2CNc2ncccc2C#N)CC1` the figure was 15.4%; with `CC(O)CC(C)(C)CNC(=O)NCc1cccc(-n2ccnc2)c1` (configuration not stated), -3.34%. Next, `CN(C)C1CCN(C(=O)NCc2ccccc2Cn2cncn2)CC1`: -8.15%. `CC(C)Cc1noc(CN2CCN(C(=O)c3cccc(F)c3)CC2)n1`: the cytotoxicity at 10 µM was -5.7%. In the case of `COc1ccc(CNCCc2cc(F)cc3c2OCOC3)cc1O`, the cytotoxicity at 10 µM was -9.26%. Turning to `Cc1ccc(CN2C[C@H](OCC3CCN(C)CC3)[C@H]3COC[C@H]32)o1`, the cytotoxicity at 10 µM came to 6.19%. Next, `O=C(NCC1Cn2nnc(-c3ccccc3)c2CO1)c1ccc[nH]1` (configuration not stated): -1.2%; `Cc1cc(N2CCC3(CCC(=O)N(CC4CC4)C3)CC2)ncn1`: -7.8%; `CC(C)Oc1cc(N2CCCC(O)C2)nc(N)n1` (configuration not stated): -0.796%. With `Cc1cc(C(=O)N(C)Cc2ccoc2)c(NC(=O)C(C)(C)C)s1`, the cytotoxicity at 10 µM was 12.1%. Turning to `Cc1ccc(C)c(NC(=O)N2C[C@H](N(C)C)C[C@H]2CO)c1`, the cytotoxicity at 10 µM was -0.861%. For `COCc1c(C(=O)N2CCCC(N(C)Cc3ccccc3)C2)noc1C` (configuration not stated), the cytotoxicity at 10 µM was -16.8%.

Regarding `COc1ccccc1N1CCN(C(=O)CCc2nncn2C)C(C)C1` (configuration not stated), the cytotoxicity at 10 µM amounted to 16%. Turning to `CC(C)S(=O)(=O)N1CCOC(CCc2ccccc2)C1` (configuration not stated), the cytotoxicity at 10 µM is -4.53%.

Take `O=c1cc(N2CCCCC2)cnn1CC(O)C(F)(F)F` (configuration not stated): the cytotoxicity at 10 µM came to 12.3%. For the compound `O=C1CC2(CCCC2)CC(=O)N1CCn1cnnc1`, the cytotoxicity at 10 µM is -0.54%. Next, `CN1CC2(CCN(C(=O)c3cn4cccnc4n3)CC2)CC1=O`: -7.72%; `CC(C)CN1CC2(CCN(C(=O)C(O)c3cccc(Cl)c3)CC2)CC1=O` (configuration not stated): -1.45%. With `CN(Cc1cccc(-n2cccn2)c1)Cc1cccs1` the figure was -7.54%; with `COC[C@@H]1CCCN1C(=O)c1cc(-c2ccc(OC)cc2)n[nH]1`, 13.2%. Regarding `COc1cccc(-c2cccc(-c3ccn(CC4COCCO4)n3)c2)n1` (configuration not stated), the cytotoxicity at 10 µM was -3.81%. `CCc1nc(C)c(CC(=O)N2CCC3(CC2)OCCCC3OC)c(=O)[nH]1` (configuration not stated): the cytotoxicity at 10 µM is -0.506%. As for `COc1cncc(-n2nc(C)c(CC(C)=O)c2C)c1`, the cytotoxicity at 10 µM was -12.8%. Next, `CNC(=O)CNC(=O)CC1C(=O)NCCN1Cc1ccccc1C` (configuration not stated): -2.88%; `COc1ccc(-c2nc(CN(C)Cc3nncn3C)c(C)o2)c(C)c1C`: -8.87%. Consider `O=C(CN1CCOCS1(=O)=O)NCCc1ccc(Cl)cc1`, for which the cytotoxicity at 10 µM was -5.14%.

Regarding `CC(C)CN1CCN(Cc2nc3ccccc3[nH]2)[C@H]2CS(=O)(=O)C[C@H]21`, the cytotoxicity at 10 µM came to 14.4%. As to `COC(=O)c1ccc2ccn(CC3CCCO3)c(=O)c2c1` (configuration not stated), the cytotoxicity at 10 µM is -15.8%. With `COC1CCCN(C(=O)Nc2nc(C)n(C)n2)C1` (configuration not stated) the figure was 16.3%; with `COc1c(C)cnc(CN2CCC(N(C)C(=O)C(C)OC)CC2)c1C` (configuration not stated), -11.3%; with `Cc1[nH]ncc1CCCNC(=O)N1CCCC(c2nncn2C)C1` (configuration not stated), -7.58%. For the compound `CC(NC(=O)CSCC#N)c1cccc(Cl)c1` (configuration not stated), the cytotoxicity at 10 µM is -3.06%. In the case of `CCN1CCN(C(=O)NCc2cc[nH]n2)CC1`, the cytotoxicity at 10 µM was -12.7%. Next, `Cc1nc(C)c(C(=O)NCCNC(=O)Cc2ccc(F)cc2)s1`: -5.68%; `CC(C)n1cc(CN2CCCN(C(=O)C3CCOC3)CC2)cn1` (configuration not stated): -8.45%; `N#Cc1ccccc1N1CCCN(C(=O)CCc2cccs2)CC1`: -1.27%. On to `Cc1nc(C(C)C)sc1C(=O)NCCNc1ncccc1C#N`, for which the cytotoxicity at 10 µM is -2.55%. For `CCn1nc2c(cc1=O)CN(CC(=O)Nc1nnc(C)s1)CC2`, the cytotoxicity at 10 µM is -18.2%. With `COc1ccc(C(C)NC(=O)Cn2ccc(=O)n(C)c2=O)cc1F` (configuration not stated), the cytotoxicity at 10 µM is -3.17%. Turning to `c1cnnc(N2CCCC2CNCc2noc(C3CC3)n2)c1` (configuration not stated), the cytotoxicity at 10 µM is -7.45%. Turning to `Cc1nn(C)c(N2CCOCC2)c1CNCc1ccoc1C`, the cytotoxicity at 10 µM was -8.76%. With `O=C1N(c2cccnc2)CCC12CCCN(Cc1ccoc1)C2` (configuration not stated) the figure was -1.6%; with `O=C(NCc1cnc2n1CCN(CC1CC1)C2)C1CC1`, 5.06%. Take `Cc1cnc(N2CCOC3(CCCN(CC(=O)N(C)C)C3)C2)nc1` (configuration not stated): the cytotoxicity at 10 µM worked out at 8.67%. Consider `Cc1cc(CN2C[C@@H]3CN(C(=O)c4ccsc4)CCO[C@@H]3C2)no1`, for which the cytotoxicity at 10 µM is -131%. Consider `c1cnc(NC[C@@H]2CCC[C@@H]3CN(Cc4csnn4)C[C@@H]32)nc1`, for which the cytotoxicity at 10 µM is -126%.
